In ChEMBL document CHEMBL1153060, “Part 1: Structure-Activity Relationship (SAR) investigations of fused pyrazoles as potent, selective and orally available inhibitors of p38alpha mitogen-activated protein kinase” (Bioorg Med Chem Lett, 2009):
Converted amounts (≈) assume the structure as drawn.

Tests used:
Rattus norvegicus [1] = organism: Rattus norvegicus; experiment: Plasma concentration in Lewis rat at ED50; type: ADME, organism-based; settings: in vivo
[2] = target: Mitogen-activated protein kinase 10 (Homo sapiens, UniProt P53779); experiment: Inhibition of JNK3
[3] = Solubility in 0.01N HCl; type: physicochemical
THP-1 = experiment: Inhibition of LPS-induced TNFalpha release in human THP1 cells after 3 hrs; type: functional, cell-based; settings: THP-1, 3 h
Procedure, shortened: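 THP1 cell line challenged with LPS, with TNFα secretion as read-out. IC50 is the mean of at least three independent dose–response curves, or of two where flagged.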

Rattus norvegicus [4] = experiment: Inhibition of LPS-induced TNFalpha production in Lewis rat at 0.3 mg/kg, po administered 60 mins prior to LPS challenge measured after 90 mins by ELISA
[5] = AUC (0 to infinity) in Sprague-Dawley rat at 2 mg/kg, po; type: ADME, organism-based; parameters: time infinity, dose 2 mg/kg, route oral; settings: plasma
Procedure, shortened: (§1)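 Male Sprague–Dawley rats given 2.0 mg/kg iv (in DMSO) or 2.0 mg/kg po. Values are the mean of three rats. Reported parameters are CL, Vdss, t1/2, AUC(0-inf) and oral F.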

Rattus norvegicus [6] = experiment: Inhibition of LPS-induced TNFalpha production in Lewis rat at 0.1 mg/kg, po administered 60 mins prior to LPS challenge measured after 90 mins by ELISA
Homo sapiens = organism: Homo sapiens; experiment: Protein binding in human plasma by ultrafiltration method; settings: read-out: PPB (converted)
Cytochrome P450 2D6 = Cytochrome P450 2D6 (Homo sapiens, UniProt P10635); experiment: Inhibition of CYP2D6; type: ADME
Cytochrome P450 2C19 = Cytochrome P450 2C19 (Homo sapiens, UniProt P33261); experiment: Inhibition of CYP2C19; type: ADME
[7] = Volume of distribution at steady state in Sprague-Dawley rat at 2 mg/kg, iv; type: ADME, organism-based; parameters: dose 2 mg/kg, route intravenous; settings: in vivo, read-out: Vdss; procedure, shortened: as §1
Rattus norvegicus [8] = experiment: Inhibition of LPS-induced TNFalpha production in Lewis rat at 0.03 mg/kg, po administered 60 mins prior to LPS challenge measured after 90 mins by ELISA
[9] = Protein binding in rat plasma by ultrafiltration method; settings: read-out: PPB (converted)
[10] = Clearance in Sprague-Dawley rat at 2 mg/kg, iv; type: ADME, organism-based; parameters: dose 2 mg/kg, route intravenous; settings: in vivo; procedure, shortened: as §1
Cytochrome P450 3A4 = Cytochrome P450 3A4 (Homo sapiens, UniProt P08684); experiment: Inhibition of CYP3A4; type: ADME
[11] = target: Mitogen-activated protein kinase 8 (Homo sapiens, UniProt P45983); experiment: Inhibition of JNK1
Cytochrome P450 2C9 = Cytochrome P450 2C9 (Homo sapiens, UniProt P11712); experiment: Inhibition of CYP2C9; type: ADME
[12] = target: Mitogen-activated protein kinase 9 (Homo sapiens, UniProt P45984); experiment: Inhibition of JNK2
[13] = target: T1, Mitogen-activated protein kinase 13 (Homo sapiens, UniProt O15264); experiment: Inhibition of p38delta
T1 sequence (O15264 whole entry): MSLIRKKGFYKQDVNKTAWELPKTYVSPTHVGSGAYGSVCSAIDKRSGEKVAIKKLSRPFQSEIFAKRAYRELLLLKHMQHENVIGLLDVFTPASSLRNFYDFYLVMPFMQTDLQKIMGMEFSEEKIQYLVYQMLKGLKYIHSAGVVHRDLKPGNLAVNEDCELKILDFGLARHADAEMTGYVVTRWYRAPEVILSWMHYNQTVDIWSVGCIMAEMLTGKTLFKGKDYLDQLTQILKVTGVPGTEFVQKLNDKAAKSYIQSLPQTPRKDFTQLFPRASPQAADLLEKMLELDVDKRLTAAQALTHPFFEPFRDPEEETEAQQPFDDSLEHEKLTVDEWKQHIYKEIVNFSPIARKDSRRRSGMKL

[14] = Half life in Sprague-Dawley rat at 2 mg/kg, iv; type: ADME, organism-based; parameters: dose 2 mg/kg, route intravenous; settings: in vivo; procedure, shortened: as §1
[15] = target: Mitogen-activated protein kinase 11 (Homo sapiens, UniProt Q15759); experiment: Inhibition of p38beta
[16] = Ratio of drug level in brain to plasma in Lewis rat; type: ADME; settings: read-out: BPR
Rattus norvegicus [17] = experiment: Inhibition of LPS-induced TNFalpha production in po dosed Lewis rat administered 60 mins prior to LPS challenge measured after 90 mins by ELISA
Rattus norvegicus [18] = experiment: Inhibition of LPS-induced TNFalpha production in Lewis rat at 0.01 mg/kg, po administered 60 mins prior to LPS challenge measured after 90 mins by ELISA
Blood = experiment: Inhibition of TNF-alpha-stimulated IL8 production in human whole blood incubated for 1 hr before TNFalpha challenge measured after 16 to 18 hrs; type: functional, tissue-based
Procedure, shortened: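 Human whole blood diluted to 50% and stimulated with TNFα, with IL-8 secretion as read-out. IC50 is the mean of at least three independent dose–response curves, or of two where flagged.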

[19] = target: Mitogen-activated protein kinase 14 (Homo sapiens, UniProt Q16539); experiment: Inhibition of human recombinant p38alpha assessed as phosphorylation of ATF2 by scintillation proximity assay
[20] = target: T2, Mitogen-activated protein kinase 12 (Homo sapiens, UniProt P53778); experiment: Inhibition of p38-gamma
T2 sequence (P53778 whole entry): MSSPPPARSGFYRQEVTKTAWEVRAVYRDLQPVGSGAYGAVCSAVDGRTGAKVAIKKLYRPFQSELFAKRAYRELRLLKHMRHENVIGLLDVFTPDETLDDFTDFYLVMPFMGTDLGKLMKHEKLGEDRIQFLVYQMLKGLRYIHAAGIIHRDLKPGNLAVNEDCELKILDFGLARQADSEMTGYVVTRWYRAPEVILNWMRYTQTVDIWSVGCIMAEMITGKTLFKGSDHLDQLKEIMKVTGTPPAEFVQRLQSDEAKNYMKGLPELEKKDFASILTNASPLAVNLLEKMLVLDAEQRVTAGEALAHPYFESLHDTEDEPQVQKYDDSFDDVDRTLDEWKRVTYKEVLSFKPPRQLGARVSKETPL

[21] = Solubility in simulated intestinal fluid; type: physicochemical
[22] = target: RAF proto-oncogene serine/threonine-protein kinase (Homo sapiens) (UniProt P04049); experiment: Inhibition of c-Raf at 1.5 uM; values are per cent of control
Cytochrome P450 1A2 = target: T3, Cytochrome P450 1A2 (Homo sapiens, UniProt P05177); experiment: Inhibition of CYP1A2; type: ADME
T3 sequence (P05177 whole entry): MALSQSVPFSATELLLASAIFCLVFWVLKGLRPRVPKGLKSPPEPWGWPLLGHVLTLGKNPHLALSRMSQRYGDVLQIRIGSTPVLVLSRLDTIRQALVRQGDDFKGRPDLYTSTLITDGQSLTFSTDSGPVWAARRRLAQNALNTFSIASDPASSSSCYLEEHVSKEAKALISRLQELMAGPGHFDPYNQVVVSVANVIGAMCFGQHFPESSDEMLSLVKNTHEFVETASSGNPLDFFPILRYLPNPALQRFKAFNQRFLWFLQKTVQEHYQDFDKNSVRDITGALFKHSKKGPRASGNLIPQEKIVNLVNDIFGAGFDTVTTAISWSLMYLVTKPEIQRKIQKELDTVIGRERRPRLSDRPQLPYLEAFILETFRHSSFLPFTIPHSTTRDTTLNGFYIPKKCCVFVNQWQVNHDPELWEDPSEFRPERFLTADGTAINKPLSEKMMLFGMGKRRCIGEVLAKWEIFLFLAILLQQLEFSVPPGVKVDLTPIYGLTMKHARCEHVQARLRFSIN

[23] = Solubility in phosphate buffered saline; type: physicochemical
[24] = Oral bioavailability in Sprague-Dawley rat at 2 mg/kg; type: ADME, organism-based; settings: in vivo; procedure, shortened: as §1

Cytochrome P450 2C9, sequence (P11712 whole entry): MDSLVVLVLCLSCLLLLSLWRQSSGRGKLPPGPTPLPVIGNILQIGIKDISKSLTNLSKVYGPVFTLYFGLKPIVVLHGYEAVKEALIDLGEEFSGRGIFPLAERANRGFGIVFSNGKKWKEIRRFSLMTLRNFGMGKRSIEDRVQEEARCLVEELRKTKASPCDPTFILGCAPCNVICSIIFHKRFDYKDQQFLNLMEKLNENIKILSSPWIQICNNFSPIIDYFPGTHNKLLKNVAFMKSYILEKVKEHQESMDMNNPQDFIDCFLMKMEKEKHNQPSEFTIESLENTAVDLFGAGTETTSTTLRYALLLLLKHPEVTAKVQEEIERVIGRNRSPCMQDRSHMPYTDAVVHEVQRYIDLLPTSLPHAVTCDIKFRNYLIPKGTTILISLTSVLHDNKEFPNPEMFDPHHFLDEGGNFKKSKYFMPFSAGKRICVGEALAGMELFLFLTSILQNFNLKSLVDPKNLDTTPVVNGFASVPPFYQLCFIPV
Mitogen-activated protein kinase 8, sequence (P45983 whole entry): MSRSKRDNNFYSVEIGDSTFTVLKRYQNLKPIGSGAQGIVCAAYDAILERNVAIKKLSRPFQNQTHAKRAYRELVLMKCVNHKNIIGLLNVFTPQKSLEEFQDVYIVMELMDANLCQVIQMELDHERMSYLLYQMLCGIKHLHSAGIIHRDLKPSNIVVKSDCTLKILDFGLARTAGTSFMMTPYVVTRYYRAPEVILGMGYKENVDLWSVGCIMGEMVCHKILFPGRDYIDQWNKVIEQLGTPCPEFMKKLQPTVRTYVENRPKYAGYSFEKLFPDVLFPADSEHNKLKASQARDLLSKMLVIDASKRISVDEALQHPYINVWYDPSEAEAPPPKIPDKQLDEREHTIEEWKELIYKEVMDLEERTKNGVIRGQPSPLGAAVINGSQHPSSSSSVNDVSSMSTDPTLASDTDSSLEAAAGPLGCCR
Mitogen-activated protein kinase 10, sequence (P53779 whole entry): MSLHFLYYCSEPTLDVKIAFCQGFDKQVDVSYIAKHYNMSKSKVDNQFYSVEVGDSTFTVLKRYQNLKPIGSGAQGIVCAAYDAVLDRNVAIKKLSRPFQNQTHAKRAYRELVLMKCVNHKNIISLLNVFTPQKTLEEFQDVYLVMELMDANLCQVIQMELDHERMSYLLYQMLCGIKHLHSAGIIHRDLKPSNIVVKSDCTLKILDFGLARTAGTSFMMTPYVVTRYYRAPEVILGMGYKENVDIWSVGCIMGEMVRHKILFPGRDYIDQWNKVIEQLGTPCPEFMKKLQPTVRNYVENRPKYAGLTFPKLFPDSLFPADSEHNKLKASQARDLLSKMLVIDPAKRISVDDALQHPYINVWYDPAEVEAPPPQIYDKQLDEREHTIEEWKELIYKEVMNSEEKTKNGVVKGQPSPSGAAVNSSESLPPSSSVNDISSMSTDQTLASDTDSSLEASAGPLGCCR
Cytochrome P450 2C19, sequence (P33261 whole entry): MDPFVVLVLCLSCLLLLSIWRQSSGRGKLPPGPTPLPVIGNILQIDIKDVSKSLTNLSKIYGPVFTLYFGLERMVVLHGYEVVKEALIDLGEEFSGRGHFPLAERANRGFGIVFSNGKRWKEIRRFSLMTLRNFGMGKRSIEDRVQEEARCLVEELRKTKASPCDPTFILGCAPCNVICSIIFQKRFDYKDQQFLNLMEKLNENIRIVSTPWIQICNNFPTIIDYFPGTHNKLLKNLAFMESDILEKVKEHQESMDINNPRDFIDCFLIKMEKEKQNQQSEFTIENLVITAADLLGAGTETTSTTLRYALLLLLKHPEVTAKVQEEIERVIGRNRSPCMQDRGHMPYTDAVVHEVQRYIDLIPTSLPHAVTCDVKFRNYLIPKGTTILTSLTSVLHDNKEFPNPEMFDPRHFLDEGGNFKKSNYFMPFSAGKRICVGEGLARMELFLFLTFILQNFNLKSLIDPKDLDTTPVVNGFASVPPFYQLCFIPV
Mitogen-activated protein kinase 9, sequence (P45984 whole entry): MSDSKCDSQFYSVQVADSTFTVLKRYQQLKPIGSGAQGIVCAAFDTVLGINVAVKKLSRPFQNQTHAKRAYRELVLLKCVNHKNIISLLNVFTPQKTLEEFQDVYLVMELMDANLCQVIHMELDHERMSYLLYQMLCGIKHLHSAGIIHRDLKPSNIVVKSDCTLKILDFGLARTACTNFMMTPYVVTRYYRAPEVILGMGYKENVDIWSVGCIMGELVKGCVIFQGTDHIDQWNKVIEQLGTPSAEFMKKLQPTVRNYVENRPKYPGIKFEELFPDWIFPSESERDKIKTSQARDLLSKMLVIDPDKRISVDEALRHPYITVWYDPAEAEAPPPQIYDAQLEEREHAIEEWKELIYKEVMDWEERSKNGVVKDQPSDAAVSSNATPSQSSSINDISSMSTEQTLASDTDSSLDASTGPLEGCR
Cytochrome P450 3A4, sequence (P08684 whole entry): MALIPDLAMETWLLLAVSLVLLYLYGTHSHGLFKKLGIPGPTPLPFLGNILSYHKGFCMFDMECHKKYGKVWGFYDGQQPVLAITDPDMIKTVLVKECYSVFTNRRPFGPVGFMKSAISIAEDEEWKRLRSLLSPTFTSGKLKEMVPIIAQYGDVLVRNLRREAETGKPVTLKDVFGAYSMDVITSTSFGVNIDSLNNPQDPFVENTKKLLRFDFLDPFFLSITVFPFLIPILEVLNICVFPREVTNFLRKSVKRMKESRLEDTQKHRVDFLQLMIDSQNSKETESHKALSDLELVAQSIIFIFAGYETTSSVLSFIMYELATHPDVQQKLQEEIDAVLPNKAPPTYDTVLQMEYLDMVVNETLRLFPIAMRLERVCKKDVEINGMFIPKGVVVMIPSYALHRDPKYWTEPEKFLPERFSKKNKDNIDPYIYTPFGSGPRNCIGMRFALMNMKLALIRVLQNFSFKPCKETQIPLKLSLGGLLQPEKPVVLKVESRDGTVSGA
Cytochrome P450 2D6, sequence (P10635 whole entry): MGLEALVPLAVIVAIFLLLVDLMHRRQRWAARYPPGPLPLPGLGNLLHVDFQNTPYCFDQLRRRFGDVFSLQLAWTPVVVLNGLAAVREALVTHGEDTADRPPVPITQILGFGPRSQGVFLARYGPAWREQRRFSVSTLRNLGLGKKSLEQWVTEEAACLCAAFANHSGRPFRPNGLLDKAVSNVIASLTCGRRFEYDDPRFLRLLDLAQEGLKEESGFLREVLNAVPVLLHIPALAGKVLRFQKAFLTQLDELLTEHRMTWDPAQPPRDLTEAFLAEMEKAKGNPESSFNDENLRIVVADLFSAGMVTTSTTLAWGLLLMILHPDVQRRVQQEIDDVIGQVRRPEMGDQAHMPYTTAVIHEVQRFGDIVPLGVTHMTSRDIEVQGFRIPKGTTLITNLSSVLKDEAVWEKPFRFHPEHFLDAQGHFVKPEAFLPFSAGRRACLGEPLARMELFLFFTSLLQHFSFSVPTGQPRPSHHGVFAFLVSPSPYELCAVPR
RAF proto-oncogene serine/threonine-protein kinase (Homo sapiens), sequence (P04049 whole entry): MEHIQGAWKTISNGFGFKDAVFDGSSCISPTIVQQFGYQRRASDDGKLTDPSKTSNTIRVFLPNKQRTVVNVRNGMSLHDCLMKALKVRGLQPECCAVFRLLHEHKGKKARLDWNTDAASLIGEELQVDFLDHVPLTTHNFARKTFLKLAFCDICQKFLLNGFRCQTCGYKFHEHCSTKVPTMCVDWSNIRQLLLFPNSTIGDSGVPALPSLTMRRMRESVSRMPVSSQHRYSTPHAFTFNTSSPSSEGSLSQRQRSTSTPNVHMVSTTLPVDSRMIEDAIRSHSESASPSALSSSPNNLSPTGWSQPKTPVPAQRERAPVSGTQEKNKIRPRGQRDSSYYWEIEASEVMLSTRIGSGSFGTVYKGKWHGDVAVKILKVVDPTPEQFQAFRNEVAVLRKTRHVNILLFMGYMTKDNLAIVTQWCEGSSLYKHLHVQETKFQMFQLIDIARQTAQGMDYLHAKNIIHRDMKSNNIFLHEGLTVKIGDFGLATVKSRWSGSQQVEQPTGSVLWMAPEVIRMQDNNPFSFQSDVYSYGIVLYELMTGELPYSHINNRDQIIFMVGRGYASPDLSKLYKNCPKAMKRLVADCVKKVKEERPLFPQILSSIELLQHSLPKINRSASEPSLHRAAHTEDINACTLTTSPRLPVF
Mitogen-activated protein kinase 14, sequence (Q16539 whole entry): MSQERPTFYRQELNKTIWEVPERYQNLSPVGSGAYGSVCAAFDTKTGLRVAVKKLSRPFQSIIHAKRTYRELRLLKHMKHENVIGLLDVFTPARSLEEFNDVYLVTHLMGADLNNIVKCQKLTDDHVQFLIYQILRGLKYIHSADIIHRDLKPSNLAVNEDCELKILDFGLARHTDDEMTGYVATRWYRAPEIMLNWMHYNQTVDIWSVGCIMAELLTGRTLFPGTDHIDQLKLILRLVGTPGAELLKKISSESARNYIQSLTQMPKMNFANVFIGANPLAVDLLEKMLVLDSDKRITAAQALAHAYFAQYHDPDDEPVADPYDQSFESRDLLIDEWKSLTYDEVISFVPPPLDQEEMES
Mitogen-activated protein kinase 11, sequence (Q15759 whole entry): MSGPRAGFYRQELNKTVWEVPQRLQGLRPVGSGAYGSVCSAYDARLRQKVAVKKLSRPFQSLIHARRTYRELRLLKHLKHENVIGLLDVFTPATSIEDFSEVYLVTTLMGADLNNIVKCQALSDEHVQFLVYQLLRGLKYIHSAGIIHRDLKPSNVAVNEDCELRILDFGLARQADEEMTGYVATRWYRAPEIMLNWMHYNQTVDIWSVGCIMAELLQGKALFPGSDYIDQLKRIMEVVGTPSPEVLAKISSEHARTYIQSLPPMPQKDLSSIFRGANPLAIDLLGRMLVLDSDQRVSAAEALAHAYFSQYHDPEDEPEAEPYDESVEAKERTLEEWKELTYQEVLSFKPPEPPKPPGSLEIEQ

Structure (SMILES): Cn1c(=O)cc(Nc2cc(C(=O)NC3CC3)ccc2Cl)c2cnn(-c3ccc(F)cc3)c21
- Cp (Rattus norvegicus [1]): 3.2 ng/mL
- IC50 [2]: > 10 µM
- solubility [3]: 31.2 µg/mL (≈ 69 µM)
- IC50 (THP-1): 0.0011 µM
- inhibition in vivo at 0.3 mg/kg (Rattus norvegicus [4]): 97.4%
- AUC(0-inf) [5]: 6550 ng·h/mL
- inhibition in vivo at 0.1 mg/kg (Rattus norvegicus [6]): 50.1%
- fraction unbound (Homo sapiens): 0.06
- IC50 (Cytochrome P450 2D6): > 21 µM
- IC50 (Cytochrome P450 2C19): > 21 µM
- Vd [7]: 0.97 L/kg
- inhibition in vivo at 0.03 mg/kg (Rattus norvegicus [8]): 5.6%
- fraction unbound [9]: 0.03
- clearance [10]: 4.33 mL/min/kg
- IC50 (Cytochrome P450 3A4): > 30 µM
- IC50 [11]: > 10 µM
- IC50 (Cytochrome P450 2C9): > 21 µM
- IC50 [12]: > 10 µM
- IC50 [13]: > 10 µM
- half-life [14]: 5.8 h
- IC50 [15]: 0.004 µM
- Kp [16]: 0.04
- ED50 (Rattus norvegicus [17]): 0.1 mg/kg
- inhibition in vivo at 0.01 mg/kg (Rattus norvegicus [18]): 21%
- IC50 (Blood): 0.0025 µM
- IC50 [19]: 0.0015 µM
- IC50 [20]: > 10 µM
- solubility [21]: 38.8 µg/mL (≈ 85.9 µM)
- residual activity [22]: 40%
- IC50 (Cytochrome P450 1A2): > 30 µM
- solubility [23]: 26.6 µg/mL (≈ 58.9 µM)
- bioavailability [24]: 84%
